Laboratory results taken from ChEMBL document CHEMBL1125170, “A novel series of selective leukotriene antagonists: exploration and optimization of the acidic region in 1,6-disubstituted indoles and indazoles” (1990).
Each block holds one compound with its values, some of them ahead of it. Active and inactive are the calls of the source. No cut-off for these calls is given here.

What was measured:
[1] = organism: Cavia porcellus; assay: In vitro antagonism of 8 nM of peptidoleukotriene (LTE4) induced contraction of guinea pig tracheal spirals at 0.01 X E-7M concentration; type: functional, Trachea
Procedure, shortened: (§1)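 Guinea pig tracheal spirals held at 37 °C in modified Krebs' (mM: NaCl 119, KCl 4.6, CaCl2 1.8, MgCl2 0.5, NaHCO3 24.9, NaH2PO4 1.0, glucose 11.1) plus indomethacin 5 μM, resting tension 2 g, isometric recording. After reproducible 8 nM LTE4 responses, compound added for 10 min, then rechallenged. % inhibition is adjusted for the paired vehicle tissue. At least four spirals, paired t test.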

[2] = organism: Cavia porcellus; assay: In vitro antagonism of 8 nM of peptidoleukotriene (LTE4) induced contraction of guinea pig tracheal spirals at 0.033 X E-7M concentration; type: functional, Trachea; procedure, shortened: as §1
[3] = organism: Cavia porcellus; assay: Dissociation constant KB = [antagonist]/(dose ratio -1). KB determined in guinea pig tracheal spirals with LTE4 as agonist.; type: functional, Trachea
Procedure, shortened: (§2)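 Isolated guinea pig tracheal strips in Krebs' buffer with indomethacin (5 μM), 37 °C, 95% O2/5% CO2, resting tension 2 g. Carbachol (30 μM) sets the maximum. Antagonist incubated 30 min, then cumulative LTE4 concentration–response curves in log increments, one curve per tissue. EC50 by linear regression, paired vehicle controls. KB = [antagonist]/(DR − 1) (Furchgott).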

[4] = organism: Cavia porcellus; assay: In vitro antagonism of 8 nM of peptidoleukotriene (LTE4) induced contraction of guinea pig tracheal spirals at 0.1 X E-7M concentration; type: functional, Trachea; procedure, shortened: as §1
[5] = organism: Cavia porcellus; assay: In vitro antagonism of 8 nM of peptidoleukotriene (LTE4) induced contraction of guinea pig tracheal spirals at 1 X E-7M concentration; type: functional, Trachea; procedure, shortened: as §1
[6] = system: Cavia porcellus; assay: In vivo percent protection against aerosolized LTD4 induced dyspnea in guinea pig at 1 umol/kg po (180 minutes post oral dosing); 40/6; type: functional
[7] = system: Cavia porcellus; assay: In vivo percent protection against aerosolized LTD4 induced dyspnea in guinea pig at 100 umol/kg po (60 minutes post oral dosing); 23/6; type: functional
[8] = target: T1, Cysteinyl leukotriene receptor 1 (Cavia porcellus) (UniProt Q2NNR5); assay: Dissociation constant KB = [antagonist]/(dose ratio -1).KB determined in guinea pig tracheal spirals with LTE4 as agonist; type: functional, tissue-based; conditions: Trachea; procedure, shortened: as §2
T1 sequence (whole entry): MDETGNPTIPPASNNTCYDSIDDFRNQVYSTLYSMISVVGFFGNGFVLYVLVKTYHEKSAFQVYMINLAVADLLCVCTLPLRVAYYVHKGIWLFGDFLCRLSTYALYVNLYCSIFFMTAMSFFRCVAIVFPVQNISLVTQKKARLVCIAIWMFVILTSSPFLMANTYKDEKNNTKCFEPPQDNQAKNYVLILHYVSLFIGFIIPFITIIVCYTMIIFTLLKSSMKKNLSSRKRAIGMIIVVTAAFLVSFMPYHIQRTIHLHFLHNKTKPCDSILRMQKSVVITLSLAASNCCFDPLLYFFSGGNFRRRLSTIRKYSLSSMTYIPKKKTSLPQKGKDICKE

[9] = organism: Cavia porcellus; assay: In vitro antagonism of 8 nM of peptidoleukotriene (LTE4) induced contraction of guinea pig tracheal spirals at 33 X E-7M concentration; type: functional, Trachea; procedure, shortened: as §1
[10] = organism: Cavia porcellus; assay: In vitro antagonism of 8 nM of peptidoleukotriene (LTE4) induced contraction of guinea pig tracheal spirals at 100 X E-7M concentration; Not significant; type: functional, Trachea; procedure, shortened: as §1
[11] = organism: Cavia porcellus; assay: In vitro antagonism of 8 nM of peptidoleukotriene (LTE4) induced contraction of guinea pig tracheal spirals at 10 X E-7M concentration; type: functional, Trachea; procedure, shortened: as §1
[12] = organism: Cavia porcellus; assay: In vitro antagonism of 8 nM of peptidoleukotriene (LTE4) induced contraction of guinea pig tracheal spirals at 3 X E-7M concentration; type: functional, Trachea; procedure, shortened: as §1
[13] = organism: Cavia porcellus; assay: In vitro antagonism of 8 nM of peptidoleukotriene (LTE4) induced contraction of guinea pig tracheal spirals at 3.3 X E-7M concentration; type: functional, Trachea; procedure, shortened: as §1
[14] = system: Cavia porcellus; assay: In vivo percent protection against aerosolized LTD4 induced dyspnea in guinea pig at 10 umol/kg po (180 minutes post oral dosing); 37/8; type: functional
[15] = system: Cavia porcellus; assay: In vivo percent protection against aerosolized LTD4 induced dyspnea in guinea pig at 30 umol/kg po (180 minutes post oral dosing); 89/8; type: functional
[16] = system: Cavia porcellus; assay: In vivo percent protection against aerosolized LTD4 induced dyspnea in guinea pig at 30 umol/kg po (180 minutes post oral dosing); 43/7; type: functional
[17] = organism: Cavia porcellus; assay: In vitro antagonism of 8 nM of peptidoleukotriene (LTE4) induced contraction of guinea pig tracheal spirals at 100 X E-7M concentration; Not active; type: functional; conditions: Trachea; procedure, shortened: as §1
[18] = system: Cavia porcellus; assay: In vivo percent protection against aerosolized LTD4 induced dyspnea in guinea pig at 113 umol/kg po (60 minutes post oral dosing); 14/4; type: functional
[19] = organism: Cavia porcellus; assay: In vitro antagonism of 8 nM of peptidoleukotriene (LTE4) induced contraction of guinea pig tracheal spirals at 0.33 X E-7M concentration; type: functional, Trachea; procedure, shortened: as §1
[20] = system: Cavia porcellus; assay: In vivo percent protection against aerosolized LTD4 induced dyspnea in guinea pig at 30 umol/kg po (180 minutes post oral dosing); 67/11; type: functional
[21] = system: Cavia porcellus; assay: In vivo percent protection against aerosolized LTD4 induced dyspnea in guinea pig at 30 umol/kg po (60 minutes post oral dosing); 48/12; type: functional
[22] = system: Cavia porcellus; assay: In vivo percent protection against aerosolized LTD4 induced dyspnea in guinea pig at 126 umol/kg po (60 minutes post oral dosing); 33/5; type: functional
[23] = organism: Cavia porcellus; assay: In vitro antagonism of 8 nM of peptidoleukotriene (LTE4) induced contraction of guinea pig tracheal spirals at 0.001 X E-7M concentration; type: functional, Trachea; procedure, shortened: as §1

SMILES: COC(=O)C(C(=O)c1ccc(Cn2ccc3ccc(NC(=O)CC4CCCC4)cc32)c(OC)c1)S(=O)(=O)c1ccccc1 (stereo unspecified)
- Antagonism [1]: 63%
- Antagonism [2]: 94%
- pKB [3]: 10.1

SMILES: CCCCC(CC)C(=O)Nc1ccc2ccn(Cc3ccc(C(=O)NS(=O)(=O)c4ccccc4)cc3OC)c2c1 (stereo unspecified)
- Antagonism [4]: 27%
- pKB [3]: 8.6
- Antagonism [5]: 100%

SMILES: COc1cc(C(=O)NS(=O)(=O)c2ccccc2C)ccc1Cn1ccc2ccc(NC(=O)CC3CCCC3)cc21
- Protection [6]: 40%
- pKB [3]: 9.9

SMILES: CCC(C(=O)Nc1ccc2cnn(Cc3ccc(C(=O)NS(=O)(=O)c4ccccc4)cc3OC)c2c1)c1ccccc1 (stereo unspecified)
- Antagonism [2]: 43%

- pKB [8]: 7.8
SMILES: COc1cc(C(=O)O)ccc1Cn1ccc2ccc(NC(=O)OC3CCCC3)cc21
- Protection [7]: 23%
- Antagonism [5]: 61%
- Antagonism [9]: 100%

SMILES: CCCCC(CC)C(=O)Nc1ccc2ccn(Cc3ccc(C(=O)O)cc3OCCCc3ccccc3)c2c1 (stereo unspecified)
- Antagonism [10]: 18%

SMILES: CCCCC(CC)C(=O)Nc1ccc2ccn(Cc3ccc(C(=O)NS(=O)(=O)CCCC)cc3OC)c2c1 (stereo unspecified)
- Antagonism [11]: 100%
- Antagonism [12]: 63%

SMILES: CCC(C(=O)Nc1ccc2ccn(Cc3ccc(C(=O)NS(=O)(=O)c4ccccc4)cc3OC)c2c1)c1ccccc1 (stereo unspecified)
- Antagonism [4]: 33%

SMILES: CCCCOC(=O)Nc1ccc2cnn(Cc3ccc(C(=O)NS(=O)(=O)c4ccccc4)cc3OC)c2c1
- Antagonism [4]: 100%
- Antagonism [2]: 77%
- pKB [3]: 9.2

- pKB [8]: 6.6
SMILES: CCCCC(CC)C(=O)Nc1ccc2ccn(Cc3ccc(-c4nn[nH]n4)cc3OC)c2c1 (stereo unspecified)
- Antagonism [11]: 50%
- Antagonism [13]: 31%

- pKB [8]: 10.3
SMILES: COc1cc(C(=O)NS(=O)(=O)c2ccccc2)ccc1Cn1ncc2ccc(NC(=O)OC3CCCC3)cc21 [ICI-198615]
- Antagonism [1]: 69%
- Protection [14]: 37%
- Protection [15]: 89%
- Antagonism [2]: 100%

SMILES: CCCCC(CC)C(=O)Nc1ccc2ccn(Cc3ccc(C(=O)C(C(=O)OC)S(=O)(=O)c4ccccc4)cc3OC)c2c1 (stereo unspecified)
- Antagonism [4]: 65%
- pKB [3]: 8.5
- Antagonism [5]: 100%

SMILES: COc1cc(-c2nn[nH]n2)ccc1Cn1ccc2ccc(NC(=O)CC3CCCC3)cc21
- Antagonism [11]: 100%
- Antagonism [13]: 79%
- Antagonism [5]: 42%

- pKB [8]: 9.6
SMILES: COc1cc(C(=O)NS(=O)(=O)c2ccccc2)ccc1Cn1ccc2ccc(NC(=O)CC3CCCC3)cc21
- Antagonism [1]: 50%
- Antagonism [2]: 92%
- Protection [16]: 43%

SMILES: COC(=O)C(C(=O)c1ccc(Cn2ncc3ccc(NC(=O)OC4CCCC4)cc32)c(OC)c1)S(=O)(=O)c1ccccc1 (stereo unspecified)
- Antagonism [1]: 53%
- Antagonism [2]: 78%
- pKB [3]: 9.9

SMILES: CCCCOC(=O)Nc1ccc2cnn(Cc3ccc(-c4nn[nH]n4)cc3OC)c2c1
- Antagonism [13]: 55%
- pKB [3]: 7.1

SMILES: COc1cc(CNS(=O)(=O)c2ccccc2)ccc1Cn1ccc2ccc(NC(=O)OC3CCCC3)cc21
- Antagonism [17]: inactive

- pKB [8]: 7.1
SMILES: CCC(C(=O)Nc1ccc2cnn(Cc3ccc(C(=O)O)cc3OC)c2c1)c1ccccc1 (stereo unspecified)
- Protection [18]: 14%
- Antagonism [13]: 30%

- pKB [8]: 9.5
SMILES: COc1cc(C(=O)NS(=O)(=O)c2ccccc2)ccc1Cn1ccc2ccc(NC(=O)OC3CCCC3)cc21
- Antagonism [19]: 100%
- Protection [20]: 67%
- Protection [21]: 48%
- Antagonism [2]: 61%

- pKB [8]: 6.7
SMILES: CCCCOC(=O)Nc1ccc2cnn(Cc3ccc(C(=O)O)cc3OC)c2c1
- Antagonism [13]: 56%
- Protection [22]: 33%

- pKB [8]: 6.6
SMILES: CCCCC(CC)C(=O)Nc1ccc2ccn(Cc3ccc(C(=O)O)cc3OC)c2c1 (stereo unspecified)
- Antagonism [11]: 59%
- Antagonism [9]: 100%

SMILES: COc1cc(C(=O)NS(=O)(=O)c2ccccc2)ccc1Cn1ncc2ccc(NC(=O)CC3CCCC3)cc21
- Antagonism [23]: 23%
- Antagonism [1]: 100%
- pKB [3]: 10.5
